System: U2OS
Experiment: Multiplex assay against U2OS
Format: toxicity, cell-based
Details: human
In short: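 With compound added, live cells were imaged on a CQ1 microscope at 37°C and 5% CO2; staining with Hoechst33342, BioTracker Green Microtubule Cytoskeleton Dye, MitoTracker Red and Annexin V Alexa Fluor 680 had been done at seeding. The CellPathfinder machine-learning gating scheme split cells into Hoechst high-intensity objects or normal cells, normal cells into healthy, pyknosed or fragmented nuclei, and pyknosed cells into mitotic or apoptotic. The tubulin, mitochondrial-mass and membrane-permeability phenotypes are per cents of healthy-nucleus cells.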

[1] = 12 h, 1 µM, compound concentration 1 uM, replicate 1
[2] = 12 h, 1 µM, compound concentration 1 uM, replicate 2
[3] = 12 h, 10 µM, compound concentration 10 uM, replicate 1
[4] = 12 h, 10 µM, compound concentration 10 uM, replicate 2
[5] = 24 h, 1 µM, compound concentration 1 uM, replicate 1
[6] = 24 h, 1 µM, compound concentration 1 uM, replicate 2
[7] = 24 h, 10 µM, compound concentration 10 uM, replicate 1
[8] = 24 h, 10 µM, compound concentration 10 uM, replicate 2
[9] = 48 h, 1 µM, compound concentration 1 uM, replicate 1
[10] = 48 h, 1 µM, compound concentration 1 uM, replicate 2
[11] = 48 h, 10 µM, compound concentration 10 uM, replicate 1
[12] = 48 h, 10 µM, compound concentration 10 uM, replicate 2

## CCc1cccc(CC)c1NC(=O)c1nn(C)c2c1CCc1cnc(Nc3ccc(N4CCN(C)CC4)cc3OC)nc1-2
[1]
  Population Apoptotic (%): 70%
  Population Fragmented Nuclei (%): 38%
  Population Healthy Nuclei (%): 7%
  Population Hoechst High Intensity Objects (%): 8%
  Population Membrane Permeable-Phenotype (%): 100%
  Population Mitochondria Different-Phenotype (%): 75%
  Population Mitotic Cells (%): 29%
  Population Normal (%): 91%
  Population Pyknosed Nuclei (%): 53%
  Population Tubulin-Different-Phenotype (%): 100%
  Total Cell Count: 159
[2]
  Population Apoptotic (%): 68%
  Population Fragmented Nuclei (%): 18%
  Population Healthy Nuclei (%): 12%
  Population Hoechst High Intensity Objects (%): 14%
  Population Membrane Permeable-Phenotype (%): 77%
  Population Mitochondria Different-Phenotype (%): 100%
  Population Mitotic Cells (%): 31%
  Population Normal (%): 85%
  Population Pyknosed Nuclei (%): 68%
  Total Cell Count: 87
[3]
  Population Apoptotic (%): 26%
  Population Fragmented Nuclei (%): 5%
  Population Healthy Nuclei (%): 80%
  Population Hoechst High Intensity Objects (%): 2%
  Population Membrane Permeable-Phenotype (%): 35%
  Population Mitochondria Different-Phenotype (%): 54%
  Population Mitotic Cells (%): 73%
  Population Normal (%): 97%
  Population Pyknosed Nuclei (%): 14%
  Population Tubulin-Different-Phenotype (%): 95%
  Total Cell Count: 143
[4]
  Population Apoptotic (%): 50%
  Population Fragmented Nuclei (%): 8%
  Population Healthy Nuclei (%): 83%
  Population Hoechst High Intensity Objects (%): 18%
  Population Membrane Permeable-Phenotype (%): 22%
  Population Mitochondria Different-Phenotype (%): 69%
  Population Mitotic Cells (%): 50%
  Population Normal (%): 81%
  Population Pyknosed Nuclei (%): 8%
  Population Tubulin-Different-Phenotype (%): 93%
  Total Cell Count: 127
[5]
  Population Apoptotic (%): 94%
  Population Fragmented Nuclei (%): 30%
  Population Healthy Nuclei (%): 9%
  Population Hoechst High Intensity Objects (%): 20%
  Population Membrane Permeable-Phenotype (%): 100%
  Population Mitochondria Different-Phenotype (%): 100%
  Population Mitotic Cells (%): 5%
  Population Normal (%): 80%
  Population Pyknosed Nuclei (%): 59%
  Population Tubulin-Different-Phenotype (%): 100%
  Total Cell Count: 169
[6]
  Population Apoptotic (%): 92%
  Population Fragmented Nuclei (%): 18%
  Population Healthy Nuclei (%): 17%
  Population Mitotic Cells (%): 7%
  Population Pyknosed Nuclei (%): 64%
  Total Cell Count: 84
[7]
  Population Apoptotic (%): 53%
  Population Fragmented Nuclei (%): 10%
  Population Healthy Nuclei (%): 71%
  Population Hoechst High Intensity Objects (%): 1%
  Population Membrane Permeable-Phenotype (%): 22%
  Population Mitochondria Different-Phenotype (%): 73%
  Population Mitotic Cells (%): 46%
  Population Normal (%): 98%
  Population Pyknosed Nuclei (%): 18%
  Population Tubulin-Different-Phenotype (%): 92%
  Total Cell Count: 196
[8]
  Population Apoptotic (%): 41%
  Population Fragmented Nuclei (%): 14%
  Population Healthy Nuclei (%): 69%
  Population Hoechst High Intensity Objects (%): 10%
  Population Membrane Permeable-Phenotype (%): 21%
  Population Mitochondria Different-Phenotype (%): 75%
  Population Mitotic Cells (%): 58%
  Population Normal (%): 89%
  Population Pyknosed Nuclei (%): 16%
  Population Tubulin-Different-Phenotype (%): 94%
  Total Cell Count: 163

## Cl.O=c1c2cccn2c2ccccc2n1CCCN1CCC(c2ccc(Cl)cc2)CC1
[1]
  Population Apoptotic (%): 53%
  Population Fragmented Nuclei (%): 8%
  Population Healthy Nuclei (%): 77%
  Population Hoechst High Intensity Objects (%): 7%
  Population Membrane Permeable-Phenotype (%): 2%
  Population Mitochondria Different-Phenotype (%): 55%
  Population Mitotic Cells (%): 46%
  Population Normal (%): 92%
  Population Pyknosed Nuclei (%): 14%
  Population Tubulin-Different-Phenotype (%): 39%
  Total Cell Count: 233
[2]
  Population Apoptotic (%): 60%
  Population Fragmented Nuclei (%): 16%
  Population Healthy Nuclei (%): 73%
  Population Hoechst High Intensity Objects (%): 8%
  Population Membrane Permeable-Phenotype (%): 0%
  Population Mitochondria Different-Phenotype (%): 56%
  Population Mitotic Cells (%): 40%
  Population Normal (%): 91%
  Population Pyknosed Nuclei (%): 9%
  Population Tubulin-Different-Phenotype (%): 30%
  Total Cell Count: 119
[3]
  Population Apoptotic (%): 81%
  Population Healthy Nuclei (%): 58%
  Population Hoechst High Intensity Objects (%): 8%
  Population Membrane Permeable-Phenotype (%): 61%
  Population Mitotic Cells (%): 18%
  Population Normal (%): 91%
  Population Pyknosed Nuclei (%): 20%
  Population Tubulin-Different-Phenotype (%): 99%
  Total Cell Count: 201
[4]
  Population Apoptotic (%): 78%
  Population Fragmented Nuclei (%): 21%
  Population Healthy Nuclei (%): 57%
  Population Hoechst High Intensity Objects (%): 11%
  Population Membrane Permeable-Phenotype (%): 74%
  Population Mitochondria Different-Phenotype (%): 98%
  Population Mitotic Cells (%): 21%
  Population Normal (%): 89%
  Population Pyknosed Nuclei (%): 21%
  Population Tubulin-Different-Phenotype (%): 98%
  Total Cell Count: 58
[5]
  Population Apoptotic (%): 55%
  Population Fragmented Nuclei (%): 9%
  Population Healthy Nuclei (%): 73%
  Population Hoechst High Intensity Objects (%): 4%
  Population Membrane Permeable-Phenotype (%): 0%
  Population Mitochondria Different-Phenotype (%): 45%
  Population Mitotic Cells (%): 44%
  Population Normal (%): 95%
  Population Pyknosed Nuclei (%): 16%
  Population Tubulin-Different-Phenotype (%): 26%
  Total Cell Count: 300
[6]
  Population Apoptotic (%): 25%
  Population Fragmented Nuclei (%): 16%
  Population Healthy Nuclei (%): 70%
  Population Hoechst High Intensity Objects (%): 7%
  Population Membrane Permeable-Phenotype (%): 2%
  Population Mitochondria Different-Phenotype (%): 38%
  Population Mitotic Cells (%): 75%
  Population Normal (%): 92%
  Population Pyknosed Nuclei (%): 13%
  Population Tubulin-Different-Phenotype (%): 19%
  Total Cell Count: 147
[7]
  Population Apoptotic (%): 88%
  Population Fragmented Nuclei (%): 21%
  Population Healthy Nuclei (%): 45%
  Population Hoechst High Intensity Objects (%): 6%
  Population Membrane Permeable-Phenotype (%): 76%
  Population Mitochondria Different-Phenotype (%): 96%
  Population Mitotic Cells (%): 11%
  Population Normal (%): 93%
  Population Pyknosed Nuclei (%): 33%
  Population Tubulin-Different-Phenotype (%): 100%
  Total Cell Count: 229
[8]
  Population Apoptotic (%): 87%
  Population Fragmented Nuclei (%): 14%
  Population Healthy Nuclei (%): 64%
  Population Hoechst High Intensity Objects (%): 7%
  Population Membrane Permeable-Phenotype (%): 72%
  Population Mitochondria Different-Phenotype (%): 98%
  Population Mitotic Cells (%): 12%
  Population Normal (%): 92%
  Population Pyknosed Nuclei (%): 20%
  Population Tubulin-Different-Phenotype (%): 98%
  Total Cell Count: 65
[9]
  Population Apoptotic (%): 51%
  Population Fragmented Nuclei (%): 6%
  Population Healthy Nuclei (%): 82%
  Population Hoechst High Intensity Objects (%): 4%
  Population Membrane Permeable-Phenotype (%): 2%
  Population Mitochondria Different-Phenotype (%): 17%
  Population Mitotic Cells (%): 48%
  Population Normal (%): 95%
  Population Pyknosed Nuclei (%): 10%
  Population Tubulin-Different-Phenotype (%): 11%
  Total Cell Count: 287
[10]
  Population Apoptotic (%): 62%
  Population Fragmented Nuclei (%): 18%
  Population Healthy Nuclei (%): 70%
  Population Hoechst High Intensity Objects (%): 5%
  Population Membrane Permeable-Phenotype (%): 4%
  Population Mitochondria Different-Phenotype (%): 24%
  Population Mitotic Cells (%): 37%
  Population Normal (%): 94%
  Population Pyknosed Nuclei (%): 11%
  Population Tubulin-Different-Phenotype (%): 18%
  Total Cell Count: 131
[11]
  Population Apoptotic (%): 87%
  Population Fragmented Nuclei (%): 18%
  Population Healthy Nuclei (%): 28%
  Population Hoechst High Intensity Objects (%): 12%
  Population Membrane Permeable-Phenotype (%): 84%
  Population Mitochondria Different-Phenotype (%): 100%
  Population Mitotic Cells (%): 12%
  Population Normal (%): 87%
  Population Pyknosed Nuclei (%): 53%
  Population Tubulin-Different-Phenotype (%): 100%
  Total Cell Count: 318
[12]
  Population Apoptotic (%): 88%
  Population Fragmented Nuclei (%): 16%
  Population Healthy Nuclei (%): 46%
  Population Hoechst High Intensity Objects (%): 10%
  Population Membrane Permeable-Phenotype (%): 67%
  Population Mitochondria Different-Phenotype (%): 97%
  Population Mitotic Cells (%): 11%
  Population Normal (%): 89%
  Population Pyknosed Nuclei (%): 36%
  Population Tubulin-Different-Phenotype (%): 97%
  Total Cell Count: 74

Source: ChEMBL document CHEMBL4689842, “EUbOPEN Chemogenomics Library wave 1” (2021)
